Experimental data of several laboratories.
Protocols differ between the studies behind these lines.
EGFR G719S: Epidermal growth factor receptor (EGFR, Homo sapiens, UniProt P00533, G719S)
EGFR L858R: Epidermal growth factor receptor (EGFR, Homo sapiens, UniProt P00533, L858R)
EGFR: Epidermal growth factor receptor (EGFR, Homo sapiens, UniProt P00533)
EGFR del752-759: Epidermal growth factor receptor (EGFR, Homo sapiens, UniProt P00533, del752-759)
EGFR L861Q: Epidermal growth factor receptor (EGFR, Homo sapiens, UniProt P00533, L861Q)
EGFR T790M: Epidermal growth factor receptor (EGFR, Homo sapiens, UniProt P00533, T790M)
EGFR del746-750: Epidermal growth factor receptor (EGFR, Homo sapiens, UniProt P00533, del746-750)
EGFR del747-750/T751S: Epidermal growth factor receptor (EGFR, Homo sapiens, UniProt P00533, del747-750/T751S)

SMILES | target | test | conditions | remaining binding
CC1CCCN1c1nccc(-c2cnn3ncccc23)n1 (stereo not shown) | EGFR G719S | binding | 1 µM | 100%
c1ccc(N2CCN(Cc3nc4ccccc4[nH]3)CC2)nc1 | EGFR L858R | cell-free assay, competition with immobilised ligand | 1 µM | 100%
Nc1ncc2c(n1)-c1c([nH]c3ccc(C#CC4CC4)cc13)CCCC2 | EGFR | binding, competition with immobilised ligand | 1 µM | 80%
CCN1CCN(Cc2ccc(C(=O)Nc3ccc(C)c(Oc4ccc5c(c4)CC(=O)N5)c3)cc2C(F)(F)F)CC1 | Epidermal growth factor receptor (EGFR, Homo sapiens, UniProt P00533, G719C) | binding, competition with immobilised ligand | 1 µM | 100%
COc1ccc2c(c1)O[C@H](c1ccc(OC)c(OC)c1)C[C@@H]2NC(=O)C1(c2ccc3c(c2)OC(F)(F)O3)CC1 | EGFR G719S | cell-free assay, competition with immobilised ligand | 1 µM | 99%
CN(CCCC(F)(F)F)c1nccc(-c2cnn3ncccc23)n1 | EGFR G719S | binding | 1 µM | 98%
CNC(=O)[C@@H]1CC[C@@H](n2c(-c3ccc4cnccc4c3)nc3ccc(C(=O)NCc4cccc(C(N)=O)c4)cc32)C1 | EGFR del752-759 | binding, competition with immobilised ligand | 1 µM | 91%
O=C(c1ccc(Nc2nccc(-c3cc4ccccc4s3)n2)cc1)N1CCC(N2CCCC2)CC1 | Epidermal growth factor receptor (EGFR, Homo sapiens, UniProt P00533, A750P/del747-749) | binding, competition with immobilised ligand | 1 µM | 100%
CN(C(=O)c1ccccc1)c1cc(N(C)c2ccc3c(c2)CCc2ccc(C(=O)NCCN4CCOCC4)cc2C3=O)ccc1F | EGFR L861Q | cell-free assay, competition with immobilised ligand | 1 µM | 100%
O=C(NCC1CCOCC1)c1n[nH]cc1NC(=O)c1c(F)cccc1F | EGFR del752-759 | binding, competition with immobilised ligand | 1 µM | 100%
N[C@@H]1CCN(c2nccc(-c3cnn4ncccc34)n2)C1 | EGFR T790M | binding | 1 µM | 100%
O=C(Nc1c[nH]nc1C(=O)NC1CCNCC1)c1cc(F)cc(F)c1 | EGFR L858R | binding, competition with immobilised ligand | 1 µM | 90%
CN(C)c1nccc(-c2cnc3ncccn23)n1 | EGFR L861Q | binding | 1 µM | 90%
O=C(NCCCN1CCOCC1)c1ccc(Nc2ncc(Cl)c(-c3ccc(Cl)s3)n2)cc1 | EGFR L858R | binding, competition with immobilised ligand | 1 µM | 82%
COc1cnc(Nc2cccc(S(N)(=O)=O)c2)nc1N1CCN(c2ccccc2)C(=O)C1 | EGFR del746-750 | binding, competition with immobilised ligand | 1 µM | 96%
c1cnn2ncc(-c3ccnc(N4CCC45COC5)n3)c2c1 | EGFR del752-759 | binding | 1 µM | 67%
Nc1cnc(N2CCc3cc(S(=O)(=O)Nc4c(F)cc(Cl)cc4F)cc(N4CCCC4=O)c32)nc1 | EGFR | cell-free assay, competition with immobilised ligand | 1 µM | 82%
O=C(NCCCN1CCOCC1)c1ccc(Nc2nccc(-c3cc4ccccc4s3)n2)cc1 | EGFR del747-750/T751S | binding, competition with immobilised ligand | 1 µM | 100%
CN(C)c1ncnc(-c2ccc3nc(Nc4cc(CN5CCN(C(=O)CC(F)(F)F)CC5)ccn4)[nH]c3c2)c1Cl | EGFR del747-750/T751S | cell-free assay, competition with immobilised ligand | 1 µM | 88%
C[C@@H]1CCN(c2nccc(-c3cnn4ncccc34)n2)C1 | EGFR L858R | binding | 1 µM | 93%
O=C(c1ccc(Nc2ncc(Cl)c(-c3ccc(Cl)s3)n2)cc1)N1CCC(N2CCCC2)CC1 | EGFR G719S | binding, competition with immobilised ligand | 1 µM | 96%
Cn1nc(C(=O)NCc2ccc(C(=O)O)cc2)cc1-c1ccc2[nH]ccc2c1 | EGFR L861Q | cell-free assay, competition with immobilised ligand | 0.1 µM | 69%
c1cncc(-c2cccc(Nc3nccc(NC4CCCCC4)n3)c2)c1 | EGFR T790M | binding, competition with immobilised ligand | 10 µM | 33%
O=C(N[C@H]1CCCCC/C=C\C2C[C@@]2(C(=O)O)NC(=O)[C@@H]2C[C@@H](Oc3ccncc3)CN2C1=O)OC1CCCC1 (stereo partly shown) | EGFR del746-750 | cell-free assay, competition with immobilised ligand | 1 µM | 78%
O=C(c1ccc(Nc2ncc(Cl)c(-c3cc4ccccc4s3)n2)cc1)N1CCC(N2CCCC2)CC1 | EGFR L861Q | binding, competition with immobilised ligand | 1 µM | 92%
COc1cc(-c2cn(C3CCc4c(F)cccc4N(CC(F)(F)F)C3=O)nn2)ccc1-n1cnc(C)c1 (stereo not shown) | EGFR L858R | cell-free assay, competition with immobilised ligand | 1 µM | 100%
Cc1cnc(Nc2ccc(C(=O)N3CCC(N4CCCC4)CC3)cc2)nc1-c1cc2ccccc2s1 | EGFR | binding, competition with immobilised ligand | 1 µM | 83%
COc1cnc(Nc2cccc(S(N)(=O)=O)c2)nc1N1CCN(c2ccccc2)CC1 | EGFR del746-750 | binding, competition with immobilised ligand | 1 µM | 90%
